# Laboratory results published in paper PMC9976451 (The Journal of Biological Chemistry, 2023).
# Like-named read-outs stand apart in the source and are kept apart here.
# Legend:
# AT1R = conditions: read-out: AT1R Kd; cited from earlier work
# human BCKDK [1] = biological target: T1, human BCKDK (Homo sapiens, UniProt O14874); assay: BCKDK biochemical assay; conditions: for maximum BCKDK inhibition in the biochemical assay: plateau of inhibition curve
# How it was run: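 BCKDK freed of MBP tag by TEV cleavage. 11-point half-log test compound series (final 300 μM to 3 nM, 1% DMSO), in duplicate. Reaction started with 50 nM lipoylated fusion substrate plus 15 or 200 μM ATP; 90 min at RT. EDTA stop; Eu-anti-His/anti-pE1/ULight TR-FRET read at 665 nm. IC50 from four-parameter logistic fit.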
# PDK1 = PDK1 (Homo sapiens, UniProt Q15118); assay: PDK1 biochemical assay
# How it was run: (§1)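 Kinetic fluorescence assay (ex 360/em 485 nm) at 30 °C for 240 min using N-terminal GST-tagged kinase at 10 nM. PDK1 (aa 1–436): 6.0 μM ATP, 15 μM AQT0895. PDK4 (aa 1–411): 97 μM ATP, AQT0872. Eleven threefold dilutions (100 μM–1.7 nM final, 2% DMSO), run in duplicate, with a 30 min preincubation before enzyme. No-enzyme background subtracted. IC50 by four-parameter fit of initial rates.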
# BCKDK = conditions: read-out: Ki as ATP competitive inhibitor of BCKDK; cited from earlier work
# [2] = system: BCKD–BCKDK complex purified from rat liver; conditions: read-out: in vitro IC50 to inhibit the BCKD–BCKDK complex, 500 μM ATP; cited from earlier work
# PDK4 = PDK4 (Homo sapiens, UniProt Q16654); assay: PDK4 biochemical assay
# How it was run: as §1
# human BCKDK [3] = biological target: T1, human BCKDK; format: binding
# How it was run: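 BCKDK biotinylated with BirA during TEV cleavage, then immobilized. At least six twofold dilutions injected at 30 μl/min: 120 s association, ≥300 s dissociation. Double reference subtraction using blank injections. For competition, the same series was run with 20 μM radicicol or 20 μM BT2 in running buffer; reduced signal was read as shared site.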
# [4] = Biochemical IC50, ATP concentration of 15 μM
# [5] = Biochemical IC50 at 200 μM ATP, 200 μM ATP
# Sequence of PDK4 (Q16654 whole entry): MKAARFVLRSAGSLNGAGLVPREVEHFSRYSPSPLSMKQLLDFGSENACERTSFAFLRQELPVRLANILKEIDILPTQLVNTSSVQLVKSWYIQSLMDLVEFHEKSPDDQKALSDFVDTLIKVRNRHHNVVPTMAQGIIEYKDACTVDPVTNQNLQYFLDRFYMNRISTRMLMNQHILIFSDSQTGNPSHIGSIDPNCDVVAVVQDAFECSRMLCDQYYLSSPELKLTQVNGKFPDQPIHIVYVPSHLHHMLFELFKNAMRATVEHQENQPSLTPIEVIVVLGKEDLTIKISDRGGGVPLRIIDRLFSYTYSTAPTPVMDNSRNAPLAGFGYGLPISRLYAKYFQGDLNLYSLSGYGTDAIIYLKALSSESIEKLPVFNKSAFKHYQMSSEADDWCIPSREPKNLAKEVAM
# Sequence of PDK1 (Q15118 29-436): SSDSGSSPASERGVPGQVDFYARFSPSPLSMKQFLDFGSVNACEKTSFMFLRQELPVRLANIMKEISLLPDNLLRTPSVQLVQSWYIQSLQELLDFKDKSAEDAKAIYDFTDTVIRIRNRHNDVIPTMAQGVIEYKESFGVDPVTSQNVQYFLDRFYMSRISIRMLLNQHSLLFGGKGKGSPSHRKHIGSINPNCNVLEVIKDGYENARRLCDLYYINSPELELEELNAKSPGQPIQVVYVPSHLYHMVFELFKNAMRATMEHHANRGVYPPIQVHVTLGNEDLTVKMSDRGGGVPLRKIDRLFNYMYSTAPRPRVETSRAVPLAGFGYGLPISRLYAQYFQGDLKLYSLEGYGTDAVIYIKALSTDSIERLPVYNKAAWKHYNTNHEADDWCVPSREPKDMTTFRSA
IC50 (human BCKDK [1]; [4]) [µM],IC50 (human BCKDK [1]; [5]) [µM],maximum BCKDK inhibition in the biochemical assay (human BCKDK [1]) [%],SMILES,further results
–,–,–,CCCc1nc(C(C)(C)O)c(C(=O)O)n1Cc1ccc(-c2ccccc2-c2nnn[nH]2)cc1 [olmesartan acid],"Kd (AT1R): 6.9 nM; IC50 (human BCKDK [1]; read-out: In vitro IC50, Supplementary Table 1, BDK inhibition): 43.7 µM"
0.0069 ± 0.0025,0.021 ± 0.006,100,"CCC1CN(Cc2ccc(-c3ccccc3-c3nnn[nH]3)cc2)c2ncccc2O1 (centres unmarked) [compound 1, 4-((2'-(1H-tetrazol-5-yl)-[1,1′-biphenyl]-4-yl)methyl)-2-ethyl-3,4-dihydro-2H-pyrido[3,2-b][1,4]oxazine]",–
205 ± 51,232 ± 28,–,"COc1ccc(-c2nnn[nH]2)cc1 [fragment 1, 5-(4-methoxyphenyl)-1H-tetrazole]",–
–,–,–,"CCC1CN(Cc2ccc(-c3ccccc3-c3nnn[nH]3)cc2)c2ncccc2O1 (racemic) [racemic, 4-((2'-(1H-tetrazol-5-yl)-[1,1′-biphenyl]-4-yl)methyl)-2-ethyl-3,4-dihydro-2H-pyrido[3,2-b][1,4]oxazine]",IC50 (human BCKDK [1]; in vitro biochemical activity): 0.011 ± 0.0025 µM
1.7 ± 1.9,7.7 ± 4.4,100,CCCCC(=O)N(Cc1ccc(-c2ccccc2-c2nnn[nH]2)cc1)[C@H](C(=O)O)C(C)C [valsartan],Ki (BCKDK): 1360 nM; IC50 [2]: 37.3 µM; IC50 (PDK4): 78 µM
25 ± 3.8,110 ± 21,100,C[C@@H]1C[C@H]2O[C@@H]2/C=C\C=C\C(=O)Cc2c(Cl)c(O)cc(O)c2C(=O)O1 [radicicol],Kd (human BCKDK [3]): 1470 nM
–,–,–,Nc1ncnc2c1ncn2[C@@H]1O[C@H](COP(=O)(O)OP(=O)(O)OP(=O)(O)O)[C@@H](O)[C@H]1O [ATP],"Km (human BCKDK [1]; read-out: Km of ATP, determined in the biochemical assay format): 13.6 ± 0.32 µM"
–,–,–,"CCC1CN(Cc2ccc(-c3ccccc3-c3nnn[nH]3)cc2)c2ncccc2O1 (centres unmarked) [compound 1∗, 4-((2'-(1H-tetrazol-5-yl)-[1,1′-biphenyl]-4-yl)methyl)-2-ethyl-3,4-dihydro-2H-pyrido[3,2-b][1,4]oxazine]",IC50 (human BCKDK [1]; in vitro biochemical activity): 0.032 ± 2e-05 µM

SMILES,IC50 (human BCKDK [1]; [4]) [µM],IC50 (human BCKDK [1]; [5]) [µM],maximum BCKDK inhibition in the biochemical assay (human BCKDK [1]) [%],further results
"O=C(O)c1sc2cc(Cl)ccc2c1Cl [BT2, 3,6-dichlorobenzo[b]thiophene-2-carboxylic acid]",0.96 ± 0.33,0.9 ± 0.37,~75,IC50 (PDK1): 79 µM
"Cc1ccc(-c2ccccc2-c2nnn[nH]2)cc1 [fragment 2, 5-(4′-methyl-[1,1′-biphenyl]-2-yl)-1H-tetrazole]",37.3 ± 7.1,38.7 ± 3.7,–,–
